The values below come from the array DNA melting data of Ke et al. (doi:10.1101/2024.01.08.574731).

Data set [1] can be described thus: folding enthalpy; higher = less favourable; fluorescence melt of hairpins on a sequencing array, two-state fit. To be noted: sodium 0.088 M. Put shortly: (§1)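 Melting temperature and folding enthalpy were derived from bootstrapped two-state fits. The fitted temperatures were raised by 9.35 °C to agree with UV melts, and four replicates were combined by inverse variance. The underlying data were Cy3 fluorescence images of library hairpins, with annealed Cy3 and quencher oligos, on a sequenced MiSeq flow cell in 50 mM Na-HEPES pH 8.0, 25 mM NaCl, taken in 2.5 °C steps up to 60 °C, normalised to pre-quench Cy3 and to control constructs.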

The nature of data set [2]: melting temperature; fluorescence melt of hairpins on a sequencing array, two-state fit, raised by 9.35 °C to match UV melts. To be noted: sodium 0.088 M. The procedure, abridged:
as §1

Turning to GCAAGAGGAAACCCTTGC (((((.(....).))))), the folding enthalpy in data set [1] is -25.9 kcal/mol. Further, the Tm in data set [2] turned out to be 45.3 °C.

Take GCAAGAGGAAACTCTTAC (.(((((....))))).): the folding enthalpy in data set [1] was -14.6 kcal/mol. Moreover, in data set [2], the Tm came to 28 °C.

On to GCAAGCCGAAAGGCCTGC (((.(((....))).))), for which, in data set [1], the folding enthalpy is -23.3 kcal/mol. Also, the Tm in data set [2] was found to be 54 °C.

Consider GCAAGCCGAAAGGCGTGC (((.(((....))).))), for which, in data set [1], the folding enthalpy is -18.9 kcal/mol. Also, in data set [2], the Tm stood at 68.7 °C.

On to GCAAGCCGAAAGGCTGC (((.(((....)))))), for which the folding enthalpy in data set [1] is -18.8 kcal/mol. Further, in data set [2], the Tm stood at 68.5 °C.

On to GCAAGCGAAAGCTAATGC ((((((....)))..))), for which the folding enthalpy in data set [1] is -15.5 kcal/mol. In addition, in data set [2], the Tm is 39.4 °C.

As for GCAAGCGAAAGCTACTGC ((((((....)))..))), in data set [1], the folding enthalpy was -13.2 kcal/mol. Besides, the Tm in data set [2] was found to be 37.3 °C.

GCAAGCGAAAGCTATGC ((((((....))).))): in data set [1], the folding enthalpy is -23 kcal/mol. The Tm in data set [2] was determined as 51.2 °C.

With GCAAGCGAAAGCTCCTGC ((((((....)))..))), the folding enthalpy in data set [1] was -10.1 kcal/mol. For the same sequence, in data set [2], the Tm was 30.9 °C.

Take GCAAGCGAAAGCTCGTGC ((((((....)))..))): the folding enthalpy in data set [1] was -15.1 kcal/mol. The Tm in data set [2] worked out at 37.4 °C.

Turning to GCAAGCGAAAGCTGTGC ((((((....))).))), the folding enthalpy in data set [1] is -15.8 kcal/mol. The Tm in data set [2] came out at 55.9 °C.

Consider GCAAGCGCGAAAGCGTGC (((..(((....)))))), for which the folding enthalpy in data set [1] was -12.5 kcal/mol. In addition, the Tm in data set [2] turned out to be 47.5 °C.

As to GCAAGGCGAAAGCATCGC ((.(.((....)).).)), the folding enthalpy in data set [1] is -14.4 kcal/mol. Besides, the Tm in data set [2] came to 37.3 °C.

On to GCAAGGCGAAAGCCATGC (((.(((....))).))), for which the folding enthalpy in data set [1] is -32.8 kcal/mol. For the same sequence, the Tm in data set [2] stood at 57.9 °C.

Regarding GCAAGGCGAAAGCCCAGC ((..(((....)))..)), the folding enthalpy in data set [1] was -13.1 kcal/mol. The Tm in data set [2] came out at 45.9 °C.

Take GCAAGGCGAAAGCCCCGC ((..(((....)))..)): the folding enthalpy in data set [1] was -10.7 kcal/mol. Besides, the Tm in data set [2] worked out at 37 °C.

For the sequence GCAAGGCGAAAGCCCGGC ((..(((....)))..)), the folding enthalpy in data set [1] is -17.4 kcal/mol. The Tm in data set [2] was 45.9 °C.

In the case of GCAAGGCGAAAGCCGAGC ((..(((....)))..)), in data set [1], the folding enthalpy is -29.1 kcal/mol. Further, the Tm in data set [2] came out at 65 °C.

On to GCAAGGCGAAAGCCGTGC (((.(((....))).))), for which the folding enthalpy in data set [1] was -22.8 kcal/mol. Further, the Tm in data set [2] is 68 °C.

GCAAGGCGAAAGCTTCGC ((.(.((....)).).)): in data set [1], the folding enthalpy was -12.2 kcal/mol. The Tm in data set [2] was determined as 40.9 °C.

With GCAAGGGAAACCTTGC ((((((....)))))), the folding enthalpy in data set [1] was -37.9 kcal/mol. Further, in data set [2], the Tm stood at 60.1 °C.

Consider GCAAGGGGAAACCCCTAC (.(.(((....))).).), for which, in data set [1], the folding enthalpy was -12 kcal/mol. In data set [2], the Tm was 28.7 °C.

In the case of GCAAGTCGAAAGACCTGC (((.(((....))).))), in data set [1], the folding enthalpy was -29.6 kcal/mol. Also, in data set [2], the Tm is 47.9 °C.

GCAATCGAAAGATAATGC ((((((....)))..))): the folding enthalpy in data set [1] was -16.3 kcal/mol. For the same sequence, in data set [2], the Tm is 27.8 °C.

For GCAATCGAAAGATAGTGC ((((((....)))..))), in data set [1], the folding enthalpy is -22.9 kcal/mol. Also, the Tm in data set [2] was determined as 32 °C.

For the sequence GCAATCGAAAGATCGTGC ((((((....)))..))), the folding enthalpy in data set [1] was -16.1 kcal/mol. The Tm in data set [2] worked out at 28 °C.

As to GCAATCGGAAACGATTAC (.(((((....))))).), the folding enthalpy in data set [1] was -16.1 kcal/mol. For the same sequence, the Tm in data set [2] amounted to 38 °C.

On to GCAATGCGAAAGCAGGGC ((..(((....)))..)), for which, in data set [1], the folding enthalpy is -25.4 kcal/mol. Also, the Tm in data set [2] is 60.9 °C.

GCAATGCGAAAGCAGTGC (((.(((....))).))): the folding enthalpy in data set [1] was -33.6 kcal/mol. In addition, the Tm in data set [2] came to 65.6 °C.

Turning to GCAATGCGAAAGCCGTGC (((..((....))..))), the folding enthalpy in data set [1] is -20.4 kcal/mol. For the same sequence, the Tm in data set [2] was found to be 35.4 °C.

In the case of GCAATGCGAAAGCCTTGC ((((.((....)).)))), the folding enthalpy in data set [1] was -27.6 kcal/mol. In data set [2], the Tm stood at 53.9 °C.

Take GCAATGCGAAAGCTCTGC (((..((....))..))): the folding enthalpy in data set [1] was -16.1 kcal/mol. For the same sequence, the Tm in data set [2] was found to be 37.2 °C.

In the case of GCAATGCGAAAGCTTAGC ((.(.((....)).).)), in data set [1], the folding enthalpy is -15.9 kcal/mol. For the same sequence, the Tm in data set [2] turned out to be 36.4 °C.

For GCAATGGAAACATTGC ((((((....)))))), the folding enthalpy in data set [1] is -42.1 kcal/mol. For the same sequence, the Tm in data set [2] stood at 58.1 °C.

On to GCAATGGGAAACCACTGC (((.(((....))).))), for which, in data set [1], the folding enthalpy was -28.6 kcal/mol. In addition, the Tm in data set [2] turned out to be 39.1 °C.

As to GCAATTCGAAAGAACTGC (((.(((....))).))), the folding enthalpy in data set [1] was -31.4 kcal/mol. The Tm in data set [2] is 43.4 °C.
